Experimental data pooled from the literature.
Protocols differ between the studies behind these lines.
Target: Tyrosine-protein kinase ZAP-70 (ZAP70, Homo sapiens, UniProt P43403)
Residues used in one study (P43403 1-619): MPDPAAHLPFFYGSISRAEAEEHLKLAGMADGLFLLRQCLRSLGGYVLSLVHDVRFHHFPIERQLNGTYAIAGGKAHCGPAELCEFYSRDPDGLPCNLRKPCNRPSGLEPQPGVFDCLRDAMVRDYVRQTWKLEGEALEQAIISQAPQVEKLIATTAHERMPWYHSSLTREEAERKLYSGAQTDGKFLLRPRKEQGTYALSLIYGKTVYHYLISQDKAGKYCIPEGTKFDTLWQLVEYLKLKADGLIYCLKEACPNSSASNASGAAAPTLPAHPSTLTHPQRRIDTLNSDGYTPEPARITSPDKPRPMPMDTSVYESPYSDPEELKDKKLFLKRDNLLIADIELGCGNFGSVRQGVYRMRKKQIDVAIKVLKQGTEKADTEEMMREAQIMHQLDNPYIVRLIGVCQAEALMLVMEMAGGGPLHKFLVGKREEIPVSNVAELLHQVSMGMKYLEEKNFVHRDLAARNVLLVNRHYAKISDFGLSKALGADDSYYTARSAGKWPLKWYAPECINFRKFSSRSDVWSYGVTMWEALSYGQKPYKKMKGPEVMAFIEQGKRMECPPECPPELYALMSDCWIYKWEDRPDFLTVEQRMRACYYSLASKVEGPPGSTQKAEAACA

CN(C)c1ncnc(-c2ccc3nc(Nc4cc(CN5CCN(C(=O)CC(F)(F)F)CC5)ccn4)[nH]c3c2)c1Cl  remaining binding (cell-free assay, competition with immobilised ligand; 1 µM): 100%
COc1ccnn2ncc(-c3ccnc(N(C)C)n3)c12  remaining binding (binding; 1 µM): 86%
Cc1nc(N2CC[C@@H](O)C2)ncc1-c1cc(C(F)(F)F)cc2[nH]ncc12  remaining binding (binding, competition with immobilised ligand; 1 µM): 65%
N[C@H]1CCN(c2nccc(-c3cnn4ncccc34)n2)C1  remaining binding (binding; 1 µM): 100%
O=C(c1ccc(Nc2nccc(-c3cc4ccccc4s3)n2)cc1)N1CCC(N2CCCC2)CC1  remaining binding (binding, competition with immobilised ligand; 1 µM): 15%
O=C(NCCCC1CCCCC1)c1ccc(CNC(=O)c2cnn(-c3ccccc3)c2C(F)(F)F)cc1  remaining binding (cell-free assay, competition with immobilised ligand; 0.1 µM): 100%
CN(CCCC(F)(F)F)c1nccc(-c2cnn3ncccc23)n1  remaining binding (binding; 1 µM): 100%
COc1cnc(Nc2cccc(S(N)(=O)=O)c2)nc1N1CCN(c2ccccc2)CC1  remaining binding (binding, competition with immobilised ligand; 1 µM): 84%
O=C(O)[C@@H]1[C@@H](Cn2nnc3ccccc3c2=O)CC[C@H]1C(=O)c1ccc(OCCC2CCOCC2)cc1  remaining binding (cell-free assay, competition with immobilised ligand; 1 µM): 99%
FC(F)(F)Oc1cccc(-c2cnc3ccc(-c4ccncc4)nn23)c1  remaining binding (binding, competition with immobilised ligand; 5 µM): 69%
O=C(N1CCS(=O)(=O)CC1)N1C[C@H](c2ccc(OC(F)(F)F)cc2)C[C@H](c2nc(C3CC3)no2)C1  remaining binding (cell-free assay, competition with immobilised ligand; 1 µM): 90%
CC(C)(C)c1ccc(-c2nc(CBr)nn2-c2cccc(O)c2)cc1  remaining binding (cell-free assay, competition with immobilised ligand; 10 µM): 80%
O=C(NCc1ncc(C(F)(F)F)cc1Cl)c1ccc2c(c1)C1(CCS(=O)(=O)CC1)[C@@H](C1CC1)N2S(=O)(=O)c1ccc(F)cc1  remaining binding (cell-free assay, competition with immobilised ligand; 1 µM): 72%
C[C@H]1CCN(c2nccc(-c3cnn4ncccc34)n2)C1  remaining binding (binding; 1 µM): 73%
C[C@@H]1CN(c2ccc3ncc(-c4ccc5[nH]nc(C6CC6)c5c4)n3n2)C[C@H](C)O1  remaining binding (binding, competition with immobilised ligand; 50 nM): 100%
O=C(c1ccc(Nc2ncc(Cl)c(-c3cc4ccccc4s3)n2)cc1)N1CCC(N2CCCC2)CC1  remaining binding (binding, competition with immobilised ligand; 1 µM): 10%
CCN1CCN(Cc2ccc(C(=O)Nc3ccc(C)c(Oc4ccc5c(c4)CC(=O)N5)c3)cc2C(F)(F)F)CC1  remaining binding (binding, competition with immobilised ligand; 1 µM): 100%
Cc1cnc(Nc2ccc(C(=O)N3CCC(N4CCCC4)CC3)cc2)nc1-c1cc2ccccc2s1  remaining binding (binding, competition with immobilised ligand; 1 µM): 46%
Cc1cnn2ncc(-c3ccnc(N(C)C)n3)c2c1  remaining binding (binding; 1 µM): 100%
O=C(Nc1c[nH]nc1C(=O)NC1CCNCC1)c1cc(F)cc(F)c1  remaining binding (binding, competition with immobilised ligand; 1 µM): 87%
CCOC(=O)c1cc2cc(-c3cc(C(=O)NCc4ccc(C(=O)O)cc4)nn3C)ccc2[nH]1  remaining binding (cell-free assay, competition with immobilised ligand; 0.1 µM): 98%
COc1ncc2cc3ccccc3nc2c1C#N  remaining binding (cell-free assay, competition with immobilised ligand; 5 µM): 88%
CN(c1nccc(-c2cnn3ncccc23)n1)C1CC1  remaining binding (binding; 1 µM): 100%
Nc1ncc2c(n1)-c1c([nH]c3ccc(C#CC4CC4)cc13)CCCC2  remaining binding (binding, competition with immobilised ligand; 1 µM): 92%
Cc1nc(C2CCN(C(=O)c3ccc(OC(F)(F)F)cc3N)CC2)c2ncc(N3CCN(C)CC3)cc2n1  remaining binding (cell-free assay, competition with immobilised ligand; 1 µM): 100%
CN(C)c1nccc(-c2cnn3ncccc23)n1  remaining binding (binding; 1 µM): 72%
